According to the M2OR odorant receptor database:

Experiments:
Settings in all cases: stereoisomer not certain
[1] = target: T1, OR6C65 (Homo sapiens) (UniProt A6NJZ3)
T1 sequence (whole entry): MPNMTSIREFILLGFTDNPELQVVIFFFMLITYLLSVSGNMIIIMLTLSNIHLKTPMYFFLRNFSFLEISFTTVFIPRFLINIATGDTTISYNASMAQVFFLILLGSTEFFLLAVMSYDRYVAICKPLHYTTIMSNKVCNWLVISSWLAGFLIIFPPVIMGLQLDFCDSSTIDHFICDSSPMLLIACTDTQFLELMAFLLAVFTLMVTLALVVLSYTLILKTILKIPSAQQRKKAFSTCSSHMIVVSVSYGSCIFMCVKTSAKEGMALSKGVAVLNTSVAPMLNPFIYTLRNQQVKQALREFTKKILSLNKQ
Method in brief: (§1)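 Whether a receptor–molecule pair is responsive (active) rests on the original authors' judgment that its measured signal was statistically different from baseline. Pairs without that judgment are non-responsive (inactive). Sources used varied assay methods, commonly transient luciferase assays in mammalian cell lines.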

[2] = target: T2, OR6C68 (Homo sapiens) (UniProt A6NDL8)
T2 sequence (whole entry): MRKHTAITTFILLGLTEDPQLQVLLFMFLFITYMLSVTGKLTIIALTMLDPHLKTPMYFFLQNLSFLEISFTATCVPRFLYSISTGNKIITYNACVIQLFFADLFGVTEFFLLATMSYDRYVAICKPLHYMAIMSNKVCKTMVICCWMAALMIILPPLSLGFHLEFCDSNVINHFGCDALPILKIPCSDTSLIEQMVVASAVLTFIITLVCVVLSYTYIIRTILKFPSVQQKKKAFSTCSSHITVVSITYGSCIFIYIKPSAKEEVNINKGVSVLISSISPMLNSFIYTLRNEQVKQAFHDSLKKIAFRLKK
Method in brief: as §1

[3] = target: T3, OR6C70 (Homo sapiens) (UniProt A6NIJ9)
T3 sequence (whole entry): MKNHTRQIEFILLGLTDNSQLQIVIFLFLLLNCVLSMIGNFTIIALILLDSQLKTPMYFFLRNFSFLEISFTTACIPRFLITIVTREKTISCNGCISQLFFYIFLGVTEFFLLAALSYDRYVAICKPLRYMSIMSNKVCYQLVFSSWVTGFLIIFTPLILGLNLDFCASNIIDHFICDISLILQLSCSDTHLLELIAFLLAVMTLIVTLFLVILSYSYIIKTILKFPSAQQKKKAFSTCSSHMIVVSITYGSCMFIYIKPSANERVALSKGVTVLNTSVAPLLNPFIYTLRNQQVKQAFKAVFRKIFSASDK
Method in brief: as §1

[4] = target: T4, OR6C74 (Homo sapiens) (UniProt A6NCV1)
T4 sequence (whole entry): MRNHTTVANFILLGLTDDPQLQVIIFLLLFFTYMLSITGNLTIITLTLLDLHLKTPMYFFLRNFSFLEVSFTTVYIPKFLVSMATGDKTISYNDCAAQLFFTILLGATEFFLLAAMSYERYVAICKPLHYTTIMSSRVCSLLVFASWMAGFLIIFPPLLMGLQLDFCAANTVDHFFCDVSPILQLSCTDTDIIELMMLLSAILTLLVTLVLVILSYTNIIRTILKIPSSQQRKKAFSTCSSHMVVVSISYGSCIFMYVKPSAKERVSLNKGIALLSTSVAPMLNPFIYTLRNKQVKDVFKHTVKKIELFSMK
Method in brief: as §1

[5] = target: T5, OR6C75 (Homo sapiens) (UniProt A6NL08)
T5 sequence (whole entry): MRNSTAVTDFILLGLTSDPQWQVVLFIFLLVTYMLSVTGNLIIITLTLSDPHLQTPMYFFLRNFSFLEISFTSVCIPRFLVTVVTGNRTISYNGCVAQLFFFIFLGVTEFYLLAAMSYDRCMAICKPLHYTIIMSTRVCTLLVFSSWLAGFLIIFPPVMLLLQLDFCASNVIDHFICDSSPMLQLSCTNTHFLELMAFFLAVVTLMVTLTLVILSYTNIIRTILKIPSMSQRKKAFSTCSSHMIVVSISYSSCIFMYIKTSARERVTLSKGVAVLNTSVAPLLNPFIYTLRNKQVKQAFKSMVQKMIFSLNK
Method in brief: as §1

[6] = target: T6, OR6C76 (Homo sapiens) (UniProt A6NM76)
T6 sequence (whole entry): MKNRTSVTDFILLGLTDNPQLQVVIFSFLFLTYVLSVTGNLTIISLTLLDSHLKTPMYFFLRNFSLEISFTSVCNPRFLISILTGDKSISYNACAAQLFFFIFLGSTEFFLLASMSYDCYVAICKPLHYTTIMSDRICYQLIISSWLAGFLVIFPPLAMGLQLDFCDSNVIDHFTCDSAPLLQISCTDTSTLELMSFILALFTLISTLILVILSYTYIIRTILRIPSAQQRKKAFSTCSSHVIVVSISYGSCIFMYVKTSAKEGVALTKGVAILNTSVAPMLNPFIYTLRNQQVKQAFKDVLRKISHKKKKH
Method in brief: as §1

[7] = target: T7, OR6F1 (Homo sapiens) (UniProt Q8NGZ6)
T7 sequence (whole entry): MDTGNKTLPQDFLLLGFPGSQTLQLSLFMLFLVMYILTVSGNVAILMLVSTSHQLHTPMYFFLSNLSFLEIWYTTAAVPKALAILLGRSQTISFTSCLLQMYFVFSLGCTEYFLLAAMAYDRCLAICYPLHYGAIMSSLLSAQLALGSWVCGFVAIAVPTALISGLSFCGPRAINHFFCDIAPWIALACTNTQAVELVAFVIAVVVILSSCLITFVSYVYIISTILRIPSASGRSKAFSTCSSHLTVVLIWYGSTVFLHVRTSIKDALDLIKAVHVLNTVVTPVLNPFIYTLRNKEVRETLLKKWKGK
Method in brief: as §1

[8] = target: T8, OR6J1 (Homo sapiens) (UniProt Q8NGC5)
T8 sequence (whole entry): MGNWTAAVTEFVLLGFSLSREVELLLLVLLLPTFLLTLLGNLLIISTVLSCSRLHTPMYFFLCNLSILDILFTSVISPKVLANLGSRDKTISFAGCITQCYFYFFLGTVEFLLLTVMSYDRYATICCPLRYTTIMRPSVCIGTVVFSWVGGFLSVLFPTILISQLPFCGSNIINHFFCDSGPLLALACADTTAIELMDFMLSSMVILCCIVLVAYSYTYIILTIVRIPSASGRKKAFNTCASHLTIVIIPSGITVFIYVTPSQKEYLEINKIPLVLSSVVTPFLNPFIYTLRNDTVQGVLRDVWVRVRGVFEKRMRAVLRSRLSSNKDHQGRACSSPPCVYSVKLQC
Method in brief: as §1

[9] = target: T9, OR6K2 (Homo sapiens) (UniProt Q8NGY2)
T9 sequence (whole entry): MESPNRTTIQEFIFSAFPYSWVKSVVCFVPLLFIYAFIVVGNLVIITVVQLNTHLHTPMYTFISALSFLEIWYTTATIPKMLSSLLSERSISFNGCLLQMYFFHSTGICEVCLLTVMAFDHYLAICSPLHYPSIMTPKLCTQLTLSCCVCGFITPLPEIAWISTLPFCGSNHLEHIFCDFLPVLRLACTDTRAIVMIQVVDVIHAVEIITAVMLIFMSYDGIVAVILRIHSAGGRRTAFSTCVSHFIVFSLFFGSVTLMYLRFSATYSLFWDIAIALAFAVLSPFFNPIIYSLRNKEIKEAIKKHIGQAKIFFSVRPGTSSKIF
Method in brief: as §1

[10] = target: T10, OR6K3 (Homo sapiens) (UniProt Q8NGY3)
T10 sequence (whole entry): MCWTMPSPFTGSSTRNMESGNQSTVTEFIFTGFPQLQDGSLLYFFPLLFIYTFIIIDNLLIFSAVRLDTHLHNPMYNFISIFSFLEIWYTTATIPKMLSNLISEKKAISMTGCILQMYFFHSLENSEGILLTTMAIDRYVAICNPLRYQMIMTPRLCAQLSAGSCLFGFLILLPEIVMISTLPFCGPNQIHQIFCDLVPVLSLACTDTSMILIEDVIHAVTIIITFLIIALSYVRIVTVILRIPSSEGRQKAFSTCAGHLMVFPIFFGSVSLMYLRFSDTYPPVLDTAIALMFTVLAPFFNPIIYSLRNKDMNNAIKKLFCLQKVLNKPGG
Method in brief: as §1

[11] = target: T11, OR6K6 (Homo sapiens) (UniProt Q8NGW6)
T11 sequence (whole entry): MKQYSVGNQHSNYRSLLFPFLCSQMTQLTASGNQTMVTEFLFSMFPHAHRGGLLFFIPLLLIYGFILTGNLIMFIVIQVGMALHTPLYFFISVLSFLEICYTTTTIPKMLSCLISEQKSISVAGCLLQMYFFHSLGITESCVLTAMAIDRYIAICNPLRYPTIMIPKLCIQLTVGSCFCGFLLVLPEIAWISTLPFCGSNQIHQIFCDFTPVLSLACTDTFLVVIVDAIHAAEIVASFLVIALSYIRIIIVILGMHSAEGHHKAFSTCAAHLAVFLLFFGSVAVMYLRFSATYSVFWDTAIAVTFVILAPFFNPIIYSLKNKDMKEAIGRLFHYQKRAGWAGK
Method in brief: as §1

[12] = target: T12, OR6M1 (Homo sapiens) (UniProt Q8NGM8)
T12 sequence (whole entry): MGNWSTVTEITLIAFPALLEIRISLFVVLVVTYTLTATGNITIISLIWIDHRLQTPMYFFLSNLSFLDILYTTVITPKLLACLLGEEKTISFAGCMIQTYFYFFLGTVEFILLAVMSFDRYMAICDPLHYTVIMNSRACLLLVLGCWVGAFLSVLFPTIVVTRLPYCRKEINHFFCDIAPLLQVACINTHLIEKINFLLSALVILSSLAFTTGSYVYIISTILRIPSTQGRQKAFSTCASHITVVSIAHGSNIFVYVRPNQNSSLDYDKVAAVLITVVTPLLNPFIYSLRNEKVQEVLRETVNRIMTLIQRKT
Method in brief: as §1

[13] = target: T13, OR6N1 (Homo sapiens) (UniProt Q8NGY5)
T13 sequence (whole entry): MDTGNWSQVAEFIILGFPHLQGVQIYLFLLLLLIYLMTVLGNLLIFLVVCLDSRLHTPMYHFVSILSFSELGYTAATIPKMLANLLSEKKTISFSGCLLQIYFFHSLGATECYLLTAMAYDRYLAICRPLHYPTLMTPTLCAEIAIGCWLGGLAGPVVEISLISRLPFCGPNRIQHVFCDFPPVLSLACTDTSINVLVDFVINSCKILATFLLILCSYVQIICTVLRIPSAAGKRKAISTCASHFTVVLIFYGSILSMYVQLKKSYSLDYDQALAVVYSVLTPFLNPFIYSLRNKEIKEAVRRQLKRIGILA
Method in brief: as §1

[14] = target: T14, OR6N2 (Homo sapiens) (UniProt Q8NGY6)
T14 sequence (whole entry): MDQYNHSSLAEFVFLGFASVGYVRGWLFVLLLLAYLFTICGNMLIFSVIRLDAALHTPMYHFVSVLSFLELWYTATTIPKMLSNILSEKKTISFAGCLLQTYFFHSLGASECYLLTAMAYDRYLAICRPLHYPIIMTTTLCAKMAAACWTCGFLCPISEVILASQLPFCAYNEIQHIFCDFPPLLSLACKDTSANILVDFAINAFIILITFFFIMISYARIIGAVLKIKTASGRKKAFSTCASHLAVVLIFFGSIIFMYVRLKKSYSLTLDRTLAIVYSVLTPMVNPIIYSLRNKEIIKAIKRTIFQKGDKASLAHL
Method in brief: as §1

[15] = target: T15, OR6P1 (Homo sapiens) (UniProt Q8NGX9)
T15 sequence (whole entry): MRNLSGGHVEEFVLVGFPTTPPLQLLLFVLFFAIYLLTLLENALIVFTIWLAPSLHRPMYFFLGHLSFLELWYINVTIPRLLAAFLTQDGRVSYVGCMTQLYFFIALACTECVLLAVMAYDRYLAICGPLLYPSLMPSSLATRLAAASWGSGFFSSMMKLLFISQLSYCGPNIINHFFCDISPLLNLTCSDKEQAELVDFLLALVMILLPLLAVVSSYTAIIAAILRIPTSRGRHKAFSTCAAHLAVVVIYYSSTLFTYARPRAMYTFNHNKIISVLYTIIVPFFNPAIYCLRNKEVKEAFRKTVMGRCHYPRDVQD
Method in brief: as §1

[16] = target: T16, OR6Q1 (Homo sapiens) (UniProt Q8NGQ2)
T16 sequence (whole entry): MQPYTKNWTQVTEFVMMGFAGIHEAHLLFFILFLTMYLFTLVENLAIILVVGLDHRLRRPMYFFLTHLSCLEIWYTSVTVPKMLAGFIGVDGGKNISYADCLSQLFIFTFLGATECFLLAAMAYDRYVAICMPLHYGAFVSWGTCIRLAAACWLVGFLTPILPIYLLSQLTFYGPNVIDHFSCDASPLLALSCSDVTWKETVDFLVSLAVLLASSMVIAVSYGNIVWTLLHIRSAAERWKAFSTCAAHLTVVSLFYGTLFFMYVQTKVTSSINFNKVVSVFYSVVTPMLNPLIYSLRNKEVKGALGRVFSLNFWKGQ
Method in brief: as §1

Measured: odorant receptor agonist call;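 also: active if original authors judged signal statistically different from baseline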

CCCCCC(S)C(C)CO (configuration not stated)
inactive: all assays above

CCCCC(S)C(C)CO (configuration not stated)
inactive: all assays above
